Laboratory results from ChEMBL document CHEMBL1123430, “Potential tumor- or organ-imaging agents. 26. Polyiodinated 2-substituted triacylglycerols as hepatographic agents” (J Med Chem, 1986).

Assays:
[1] = tested on: Rattus norvegicus; assay: Percentage […]/CH3OH extract of the radiolabeled compound in rat liver 5 minutes after iv administration (+/-SEM); format: functional
Summary of the method: (§1)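 Liver and plasma were taken at 5 or 30 min. Plasma was extracted by a modified Folch procedure, and liver was homogenized and extracted. Extracts were run on TLC in hexane/ethyl acetate (5:2) for esters or THF/hexane (1:1) for acids, with unlabeled compound as reference. Plates were cut into 1-cm strips and counted. Values are percent ± SEM, n = 3-5.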

[2] = tested on: Rattus norvegicus; assay: Percentage […]/CH3OH extract of the radiolabeled compound in rat liver 30 minutes after iv administration (+/-SEM); format: functional; summary of the method: as §1
[3] = tested on: Rattus norvegicus; assay: Percentage […]/CH3OH extract of the radiolabeled compound in rat plasma 30 minutes after iv administration (+/-SEM); format: functional; summary of the method: as §1
[4] = tested on: Rattus norvegicus; assay: Distribution of radioactivity of radiolabeled compound in liver of female rats 5 minutes after intravenous administration; format: ADME, organism-based; settings: in vivo
[5] = tested on: Rattus norvegicus; assay: Polyacrylamide Gel Electrophoresis (PAGE) analysis of rat plasma after intravenous administration of radiolabeled compound concentration of below albumin […]; format: functional, organism-based
Summary of the method: (§2)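 ¹²⁵I-labeled compound, radioiodinated by exchange in a pivalic acid melt, solubilized in normal saline with Tween 20 and given iv to adult female Sprague–Dawley rats (200–250 g), 5–30 μCi/animal, 3–4 rats per time point. Plasma was run on polyacrylamide gels. Gels were sectioned and gamma counted. Radioactivity per band (stacking gel, LDL, HDL, albumin, below albumin) is given as % of total applied; mean ± SEM, n = 3-5.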

[6] = tested on: Rattus norvegicus; assay: Polyacrylamide Gel Electrophoresis (PAGE) analysis of rat plasma 5 min after intravenous administration of radiolabeled compound in albumin; format: functional, organism-based
Summary of the method: (§3)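 Gels were sectioned and counted in a γ counter. Radioactivity in each band (stacking gel, LDL, HDL, albumin, below albumin) is expressed as a percentage of the total radioactivity applied to the gel, ± SEM, n = 3-5.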

[7] = tested on: Rattus norvegicus; assay: Polyacrylamide Gel Electrophoresis (PAGE) analysis of rat plasma 30 minutes after intravenous administration of radiolabeled compound in high density lipoprotein; format: functional, organism-based; summary of the method: as §3
[8] = tested on: Rattus norvegicus; assay: Distribution of radioactivity of radiolabeled compound in heart of female rats 5 minutes after intravenous administration; format: ADME, organism-based; settings: in vivo
[9] = tested on: Rattus norvegicus; assay: Distribution of radioactivity of radiolabeled compound in kidney of female rats 30 minutes after intravenous administration; format: ADME, organism-based; settings: in vivo, 0.5 h
[10] = tested on: Rattus norvegicus; assay: Polyacrylamide Gel Electrophoresis (PAGE) analysis of rat plasma 30 minutes after intravenous administration of radiolabeled compound in stacking gel; format: functional, organism-based; summary of the method: as §3
[11] = tested on: Rattus norvegicus; assay: Polyacrylamide Gel Electrophoresis (PAGE) analysis of rat plasma 5 minutes after intravenous administration of radiolabeled compound (below albumin); format: functional, organism-based; summary of the method: as §2
[12] = tested on: Rattus norvegicus; assay: Distribution of radioactivity of radiolabeled compound in lung of female rats 30 minutes after intravenous administration; format: ADME, organism-based; settings: in vivo, 0.5 h
[13] = tested on: Rattus norvegicus; assay: Distribution of radioactivity of radiolabeled compound in blood of female rats 5 minutes after intravenous administration; format: ADME, organism-based; settings: in vivo
[14] = tested on: Rattus norvegicus; assay: Polyacrylamide Gel Electrophoresis (PAGE) analysis of rat plasma 5 minutes after intravenous administration of radiolabeled compound in low-density lipoprotein; format: functional, organism-based; summary of the method: as §2
[15] = tested on: Rattus norvegicus; assay: Percentage parent compound in rat liver 30 minutes after iv administration of the radiolabeled compound by thin-layer chromatography; format: functional; summary of the method: as §1
[16] = tested on: Rattus norvegicus; assay: Polyacrylamide Gel Electrophoresis (PAGE) analysis of rat plasma 5 minutes after intravenous administration of radiolabeled compound in high density lipoprotein; format: functional, organism-based; summary of the method: as §2
[17] = tested on: Rattus norvegicus; assay: Distribution of radioactivity of radiolabeled compound in lung of female rats 5 minutes after intravenous administration; format: ADME, organism-based; settings: in vivo
[18] = tested on: Rattus norvegicus; assay: Polyacrylamide Gel Electrophoresis (PAGE) analysis of rat plasma 30 minutes after intravenous administration of radiolabeled compound in albumin; format: functional, organism-based; summary of the method: as §3
[19] = tested on: Rattus norvegicus; assay: Polyacrylamide Gel Electrophoresis (PAGE) analysis of rat plasma 30 minutes after intravenous administration of radiolabeled compound in low-density lipoprotein; format: functional, organism-based; summary of the method: as §3
[20] = tested on: Rattus norvegicus; assay: Percentage parent compound in rat plasma 30 minutes after iv administration of the radiolabeled compound by thin-layer chromatography; format: functional; summary of the method: as §1
[21] = tested on: Rattus norvegicus; assay: Percentage […]/CH3OH extract of the radiolabeled compound in rat plasma 5 minutes after iv administration (+/-SEM); format: functional; summary of the method: as §1
[22] = tested on: Rattus norvegicus; assay: Distribution of radioactivity of radiolabeled compound in liver of female rats 30 minutes after intravenous administration; format: ADME, organism-based; settings: in vivo, 0.5 h
[23] = tested on: Rattus norvegicus; assay: Percentage parent compound in rat plasma 5 minutes after iv administration of the radiolabeled compound by thin-layer chromatography; format: functional; summary of the method: as §1
[24] = tested on: Rattus norvegicus; assay: Distribution of radioactivity of radiolabeled compound in blood of female rats 30 minutes after intravenous administration; format: ADME, organism-based; settings: in vivo, 0.5 h
[25] = tested on: Rattus norvegicus; assay: Distribution of radioactivity of radiolabeled compound in heart of female rats 30 minutes after intravenous administration; format: ADME, organism-based; settings: in vivo, 0.5 h
[26] = tested on: Rattus norvegicus; assay: Polyacrylamide Gel Electrophoresis (PAGE) analysis of rat plasma 30 minutes after intravenous administration of radiolabeled compound (below albumin); format: functional, organism-based; summary of the method: as §3
[27] = tested on: Rattus norvegicus; assay: Polyacrylamide Gel Electrophoresis (PAGE) analysis of rat plasma 5 minutes after intravenous administration of radiolabeled compound in stacking gel; format: functional, organism-based; summary of the method: as §2
[28] = tested on: Rattus norvegicus; assay: Percentage parent compound in rat liver 5 minutes after iv administration of the radiolabeled compound by thin-layer chromatography; format: functional; summary of the method: as §1
[29] = tested on: Rattus norvegicus; assay: Distribution of radioactivity of radiolabeled compound in kidney of female rats 5 minutes after intravenous administration; format: ADME, organism-based; settings: in vivo
[30] = tested on: Rattus norvegicus; assay: Polyacrylamide Gel Electrophoresis (PAGE) analysis of rat plasma 5 minutes after intravenous administration of radiolabeled compound (below albumin ); format: functional, organism-based; summary of the method: as §2
[31] = tested on: Rattus norvegicus; assay: Polyacrylamide Gel Electrophoresis (PAGE) analysis of rat plasma 30 min after intravenous administration of radiolabeled compound ( below albumin); format: functional, organism-based; summary of the method: as §3
[32] = tested on: Rattus norvegicus; assay: Polyacrylamide Gel Electrophoresis (PAGE) analysis of rat plasma 30 min after intravenous administration of radiolabeled compound in albumin; format: functional, organism-based; summary of the method: as §3
[33] = tested on: Rattus norvegicus; assay: Percentage […]/CH3OH extract of the radiolabeled compound in rat plasma 5 minutes after iv administration; format: functional; summary of the method: as §1
[34] = tested on: Rattus norvegicus; assay: Polyacrylamide Gel Electrophoresis (PAGE) analysis of rat plasma 30 min after intravenous administration of radiolabeled compound at in high density; format: functional, organism-based; summary of the method: as §3
[35] = tested on: Rattus norvegicus; assay: Polyacrylamide Gel Electrophoresis (PAGE) analysis of rat plasma 30 min after intravenous administration of radiolabeled compound inlow density lipoprotein; format: functional, organism-based; summary of the method: as §3
[36] = tested on: Rattus norvegicus; assay: Percentage […]/CH3OH extract of the radiolabeled compound in rat liver 5 minutes after iv administration; format: functional; summary of the method: as §1
[37] = tested on: Rattus norvegicus; assay: Polyacrylamide Gel Electrophoresis (PAGE) analysis of rat plasma 30 minutes after intravenous administration of radiolabeled in stacking gel; format: functional, organism-based; summary of the method: as §3
[38] = tested on: Rattus norvegicus; assay: Polyacrylamide Gel Electrophoresis (PAGE) analysis of rat plasma 5 minutes after intravenous administration of radiolabeled compound at in high density lipoprotein; format: functional, organism-based; summary of the method: as §2
[39] = tested on: Rattus norvegicus; assay: Percentage […]/CH3OH extract of the radiolabeled compound in rat plasma 30 minutes after iv administration; format: functional; summary of the method: as §1
[40] = tested on: Rattus norvegicus; assay: Distribution of radioactivity of radiolabeled compound in lung of female rats 5 minutes after intravenous administration at; format: ADME, organism-based; settings: in vivo
[41] = tested on: Rattus norvegicus; assay: Polyacrylamide Gel Electrophoresis (PAGE) analysis of rat plasma 5 min after intravenous administration of radiolabeled compound concentration of albumin; format: functional, organism-based; summary of the method: as §3
[42] = tested on: Rattus norvegicus; assay: Percentage […]/CH3OH extract of the radiolabeled compound in rat liver 30 minutes after iv administration; format: functional; summary of the method: as §1
[43] = tested on: Rattus norvegicus; assay: Polyacrylamide Gel Electrophoresis (PAGE) analysis of rat plasma 30 min after intravenous administration of radiolabeled compound at concentration of high density; format: functional, organism-based; summary of the method: as §3
[44] = tested on: Rattus norvegicus; assay: Polyacrylamide Gel Electrophoresis (PAGE) analysis of rat plasma 30 min after intravenous administration of radiolabeled compound (below albumin ); format: functional, organism-based; summary of the method: as §3
[45] = tested on: Rattus norvegicus; assay: Polyacrylamide Gel Electrophoresis (PAGE) analysis of rat plasma 30 min after intravenous administration of radiolabeled in low-density lipoprotein; format: functional, organism-based; summary of the method: as §3
[46] = tested on: Rattus norvegicus; assay: Polyacrylamide Gel Electrophoresis (PAGE) analysis of rat plasma 5 minutes after intravenous administration of radiolabeled in stacking gel; format: functional, organism-based; summary of the method: as §2
[47] = tested on: Rattus norvegicus; assay: Distribution of radioactivity of radiolabeled compound in liver of female rats 5 minutes after intravenous administration at; format: ADME, organism-based; settings: in vivo
[48] = tested on: Rattus norvegicus; assay: Polyacrylamide Gel Electrophoresis (PAGE) analysis of rat plasma 30 min after intravenous administration of radiolabeled compound concentration of stacking gel; format: functional, organism-based; summary of the method: as §3
[49] = tested on: Rattus norvegicus; assay: Polyacrylamide Gel Electrophoresis (PAGE) analysis of rat plasma 5 minutes after intravenous administration of radiolabeled in low-density lipoprotein; format: functional, organism-based; summary of the method: as §2

SMILES	Dose [4] [%]	Concentration [6]	Dose [8] [%]	Dose [9] [%]	Dose [12] [%]	Dose [13] [%]	Concentration [14] [%]	Activity [15] [%]	Concentration [16]	Dose [17] [%]	Activity [20] [%]	Dose [22] [%]	Activity [23] [%]	Dose [24] [%]	Dose [25] [%]	Concentration [27] [%]	Activity [28] [%]	Dose [29] [%]	Concentration [30]	Concentration [32]	other results
CCCCCCCCCCCCCCCC(=O)OCC(COC(=O)CCCCCCCCCCCCCCC)OC(=O)CCc1c(I)cc(I)c(N)c1I	1.74	14.6	1.34	1.65	0.93	5.99	20.2	47.7	57.1	1.2	86.1	1.22	75.5	3.23	2.43	4.6	72.5	1.18	–	–	Activity [1]: 68.4%; Activity [2]: 52.1%; Activity [3]: 69.4%; Concentration [5]: 69.4 [middle of 4 runs]; Concentration [7]: 48.9%; Concentration [10]: 4%; Concentration [11]: 2.4; Concentration [18]: 27; Concentration [19]: 15.7%; Activity [21]: 79.1%; Concentration [26]: 4.4
CCCCCCCCCCCCCCCC(=O)OCC(COC(=O)CCCCCCCCCCCCCCC)OC(=O)CCCCCCCCCCCc1c(I)cc(I)c(N)c1I	6.62	–	0.73	1.21	1.84	2.5	26	42.9	–	–	34	5.22	43.2	1.12	0.7	6.9	46.4	0.59	3	48.9	Concentration [31]: 12.5; Activity [33]: 81.8%; Concentration [34]: 15.6%; Concentration [35]: 9.7; Activity [36]: 40.9%; Concentration [37]: 13.2; Concentration [38]: 33.3%; Activity [39]: 54.8%; Dose [40]: 1.73%; Concentration [41]: 30.8; Activity [42]: 61.2%
Nc1c(I)cc(I)c(CCCCCCCCCCCC(=O)O)c1I	–	84.6	1.15	1.46	0.66	1.21	–	–	8	0.95	–	3.63	–	1.06	0.73	–	–	0.77	4.8	54.4	Concentration [43]: 5.6; Concentration [44]: 26.3; Concentration [45]: 3.8; Concentration [46]: 1.5%; Dose [47]: 6.96%; Concentration [48]: 11.2; Concentration [49]: 1
